Measured values published in paper PMC5349769 (ACS chemical neuroscience, 2015).

Columns and labels:
NET = NET (Rattus norvegicus, UniProt Q63380); experiment: Inhibition of [3H]norepinephrine reuptake at NET in rat brain synaptosomes; type: biochemical; conditions: for efficacy as inhibitor of reuptake at NET: dose-response, Figure 1B
DAT = DAT (Rattus norvegicus, UniProt P23977); experiment: Inhibition of [3H]dopamine reuptake at DAT in rat caudate synaptosomes; type: biochemical; conditions: for efficacy as inhibitor of reuptake at DAT: dose-response, Figure 1A; for EC50: read-out: EC50, DAT uptake inhibition
SERT = SERT (Rattus norvegicus, UniProt P31652); experiment: Inhibition of [3H]serotonin reuptake at SERT in rat brain synaptosomes; type: biochemical; conditions: 5 nM [3H]serotonin, data not shown
Method in brief: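 Synaptosomes prepared from rat whole brain minus caudate and cerebellum after CO2 euthanasia. Uptake began by adding tissue suspension to Krebs-phosphate buffer, pH 7.4, containing 0.05 mM pargyline, BSA, ascorbic acid, test compound and 5 nM [3H]serotonin. Unlabeled blockers of competing transporters were included. The assay ended by rapid vacuum filtration through GF/B filters, and retained radioactivity was measured by scintillation counting.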

[1] = test system: intracranial self-stimulation (medial forebrain bundle); conditions: rats; racemate, earlier report ref 15; cited from earlier work
[2] = test system: intracranial self-stimulation (medial forebrain bundle); experiment: Intracranial self-stimulation; type: in vivo, rat; conditions: rats, i.p.
[3] = ratio of reuptake inhibition potencies

Chain of DAT (P23977 whole entry): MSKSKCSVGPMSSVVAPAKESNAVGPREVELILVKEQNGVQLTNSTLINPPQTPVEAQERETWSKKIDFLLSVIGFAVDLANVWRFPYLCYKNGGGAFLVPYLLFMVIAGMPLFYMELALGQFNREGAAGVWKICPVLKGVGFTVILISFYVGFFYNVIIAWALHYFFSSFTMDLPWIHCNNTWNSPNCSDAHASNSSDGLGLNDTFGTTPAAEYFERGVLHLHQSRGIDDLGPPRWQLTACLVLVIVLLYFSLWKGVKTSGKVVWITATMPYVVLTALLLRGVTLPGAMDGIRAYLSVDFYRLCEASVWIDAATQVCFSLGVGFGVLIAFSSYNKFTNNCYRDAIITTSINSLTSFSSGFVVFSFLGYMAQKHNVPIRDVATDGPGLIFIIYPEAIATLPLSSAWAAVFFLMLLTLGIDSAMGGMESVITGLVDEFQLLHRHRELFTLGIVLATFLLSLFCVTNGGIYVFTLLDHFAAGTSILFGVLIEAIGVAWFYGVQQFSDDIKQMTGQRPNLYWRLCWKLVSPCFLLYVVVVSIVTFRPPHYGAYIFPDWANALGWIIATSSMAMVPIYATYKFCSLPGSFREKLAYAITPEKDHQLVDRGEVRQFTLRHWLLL
Chain of NET (Q63380 1-617): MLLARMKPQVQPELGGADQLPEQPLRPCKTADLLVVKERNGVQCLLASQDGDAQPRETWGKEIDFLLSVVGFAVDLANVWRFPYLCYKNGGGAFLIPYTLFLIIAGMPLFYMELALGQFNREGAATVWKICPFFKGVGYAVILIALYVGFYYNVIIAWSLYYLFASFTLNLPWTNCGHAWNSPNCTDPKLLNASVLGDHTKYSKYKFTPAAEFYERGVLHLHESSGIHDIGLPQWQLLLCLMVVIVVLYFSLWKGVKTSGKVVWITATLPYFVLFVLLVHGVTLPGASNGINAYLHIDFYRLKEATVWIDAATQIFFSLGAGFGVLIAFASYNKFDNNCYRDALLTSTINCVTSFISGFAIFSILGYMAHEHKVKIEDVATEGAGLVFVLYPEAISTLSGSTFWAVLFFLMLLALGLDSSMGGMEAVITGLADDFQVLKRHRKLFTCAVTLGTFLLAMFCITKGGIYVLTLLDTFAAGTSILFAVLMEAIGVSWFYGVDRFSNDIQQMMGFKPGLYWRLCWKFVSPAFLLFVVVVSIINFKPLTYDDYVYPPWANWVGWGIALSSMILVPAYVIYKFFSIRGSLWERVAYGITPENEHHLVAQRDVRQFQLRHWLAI
Chain of SERT (P31652 whole entry): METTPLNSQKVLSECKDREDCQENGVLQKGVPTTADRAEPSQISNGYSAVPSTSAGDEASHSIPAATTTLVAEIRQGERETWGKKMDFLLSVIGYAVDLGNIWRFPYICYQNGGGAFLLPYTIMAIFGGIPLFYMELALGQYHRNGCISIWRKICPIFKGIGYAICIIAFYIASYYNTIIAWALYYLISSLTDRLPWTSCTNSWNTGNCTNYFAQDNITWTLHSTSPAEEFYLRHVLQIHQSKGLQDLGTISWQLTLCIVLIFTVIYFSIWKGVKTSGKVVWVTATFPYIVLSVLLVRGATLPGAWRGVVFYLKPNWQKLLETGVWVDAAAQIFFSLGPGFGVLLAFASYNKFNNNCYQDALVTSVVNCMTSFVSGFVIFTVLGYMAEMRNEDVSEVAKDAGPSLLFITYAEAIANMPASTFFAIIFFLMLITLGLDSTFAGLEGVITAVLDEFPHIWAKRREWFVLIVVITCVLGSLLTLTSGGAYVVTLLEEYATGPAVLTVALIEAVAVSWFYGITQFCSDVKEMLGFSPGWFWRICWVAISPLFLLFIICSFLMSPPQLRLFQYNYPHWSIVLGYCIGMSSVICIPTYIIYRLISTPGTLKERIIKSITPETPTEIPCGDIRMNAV

Row | SMILES | efficacy as inhibitor of reuptake at NET (NET) | efficacy as inhibitor of reuptake at DAT (DAT) | EC50 (DAT) [nM] | concentration up to which reuptake of [3H]serotonin at SERT was not inhibited (SERT) [µM] | doses producing significant facilitation of ICSS [1] [mg/kg] | dose without effect on ICSS relative to the lowest effective dose of S(+)MDPV ([2]; up to 10 mg/kg) [fold] | fold more potent as reuptake inhibitor than R(−)MDPV at NET (NET; [3]) [fold] | fold more potent than cocaine at NET (NET; [3]) [fold] | potency relative to the racemate at NET (NET; reuptake inhibition) | fold more potent as reuptake inhibitor than R(−)MDPV at DAT (DAT; [3]) | fold more potent than cocaine at DAT (DAT; [3]) [fold] | potency relative to the racemate at DAT (DAT; reuptake inhibition) | effect on ICSS relative to vehicle, posthoc analysis ([2]; doses of 0.32 and 1.0 mg/kg, one-way ANOVA, Dunnett's posthoc) | effect on ICSS frequency–rate curve (%MCR) ([2]; S(+)MDPV 0.32 mg/kg, R(−)MDPV 3.2 mg/kg, Figure 2B,C)
1 | CCCC(C(=O)c1ccc2c(c1)OCO2)N1CCCC1 (racemic) [(±)MDPV (3), methylenedioxypyrovalerone] | fully efficacious | fully efficacious | 4.85 | > 10 | ≥ 0.32 |  |  |  |  |  |  |  |  | 
2 | CCC[C@H](C(=O)c1ccc2c(c1)OCO2)N1CCCC1.Cl [R(−)MDPV (3R), R(−)-Methylendioxypyrovalerone Hydrochloride] |  |  | 383 |  |  | > 100 |  |  |  |  |  |  |  | 
3 | CCC[C@@H](C(=O)c1ccc2c(c1)OCO2)N1CCCC1.Cl [S(+)MDPV (3S), S(+)-Methylendioxypyrovalerone Hydrochloride] | fully efficacious | fully efficacious | 2.13 |  |  |  | ~80 | 40 | approximately twice as potent | approximately 200 fold | 100 | approximately twice as potent | significantly facilitated ICSS | leftward shift in the ICSS frequency–rate curve
